# Only some compounds are listed: those with a hit (about 1.7% of all), similar ones and a draw of the others.
# CAL PDZ FP-1: blocks peptide binding to human CAL PDZ domain; purified CAL PDZ, TMR-peptide fluorescence polarization, 1 h; inhibition, % at 20 µM; 330,000 compounds, 0.02% hits;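 active means highest replicate inhibition of at least 40%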
#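 System: tagged CAL PDZ domain. Schedule: 1 h room-temperature incubation prior to read. Signal: fluorescence polarization (mP). Measure: percent inhibition from loss of millipolarization.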
# C-LANA FP: KSHV C-LANA DNA binding inhibition; MBP-C-LANA/FAM-LBS DNA binding, fluorescence polarization; inhibition, % at 9 µM; 340,000 compounds, 0.078% hits; AID 504423;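 active means highest replicate inhibition at or above 60% at 9 µM, even if other replicates fall short; inactive means all replicates below 60% inhibition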
# APOBEC3A inh: inhibitors of human APOBEC3A DNA deaminase | P31941 | recombinant A3A, FAM/TAMRA ssDNA deamination fluorescence | inhibition, % at 20 µM | 330,000 compounds, 0.41% hits | AID 493011;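 active means at least 40% inhibition at 20 µM here, with at most 30% in a related deaminase screen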
# Target sequence (P31941 whole entry, looked up): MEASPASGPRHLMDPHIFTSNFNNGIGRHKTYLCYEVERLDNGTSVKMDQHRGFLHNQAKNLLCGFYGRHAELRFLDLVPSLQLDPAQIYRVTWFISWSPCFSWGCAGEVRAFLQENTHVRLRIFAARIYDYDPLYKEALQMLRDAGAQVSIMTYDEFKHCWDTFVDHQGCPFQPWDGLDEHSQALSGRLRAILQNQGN
# CAL PDZ FP-2: blocks peptide binding to the human CAL PDZ domain. Q9HD26. purified CAL PDZ, TMR-peptide fluorescence polarization, 1 h. inhibition, % at 24.9 µM. 300,000 compounds, 0.92% hits. AID 602252;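 active means mean inhibition of at least 30% with at least half of replicates also reaching 30%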
# Keap1-Nrf2 PPI: Keap1-Nrf2 (human) interaction inhibition | Q14145 | Keap1 Kelch-Nrf2 peptide fluorescence polarization, 1536-well | inhibition, % at 9.4 µM | 340,000 compounds, 0.15% hits | AID 504523; in the data active means inhibition above about 12%;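 further: human Keap1 Kelch domain with fluorescein labeled Nrf2 9mer peptide probe; higher means more block of Keap1 binding to Nrf2 peptide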
# APOBEC3G inh: APOBEC3G (human) deaminase inhibition; Q9HC16; recombinant A3G, ssDNA deamination FAM/TAMRA fluorescence; inhibition, % at 20 µM; 330,000 compounds, 0.28% hits;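 active means inhibition of at least 40% at 20 µM, with no more than 30% in the related APOBEC3A deaminase screen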
# Target sequence (Q9HC16 whole entry, looked up): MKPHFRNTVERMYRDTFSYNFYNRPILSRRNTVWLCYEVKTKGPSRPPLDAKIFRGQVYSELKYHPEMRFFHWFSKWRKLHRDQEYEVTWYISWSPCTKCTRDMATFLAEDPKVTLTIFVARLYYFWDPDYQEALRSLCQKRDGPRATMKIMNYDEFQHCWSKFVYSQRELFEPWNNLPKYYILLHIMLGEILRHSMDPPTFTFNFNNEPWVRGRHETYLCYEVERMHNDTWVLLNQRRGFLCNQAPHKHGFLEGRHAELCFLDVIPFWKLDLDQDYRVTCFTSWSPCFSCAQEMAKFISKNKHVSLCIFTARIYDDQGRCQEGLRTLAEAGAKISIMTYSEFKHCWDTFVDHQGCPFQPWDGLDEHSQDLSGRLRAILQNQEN
# A3G conf: confirmation of human APOBEC3G DNA deaminase inhibitors | shares compounds with APOBEC3G inh | inhibition, % at 20 µM | recombinant A3G ssDNA deaminase, UDG/FAM-TAMRA fluorescence | 890 compounds, 72% hits;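 active means inhibition reaching a set limit in any replicate at 20 µM, the limit being 80% of the first screen's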
# UDG ctr A3G: E. coli UDG inhibition in APOBEC3G counter-screen; UDG counterscreen, FAM/TAMRA oligo fluorescence; shares compounds with APOBEC3G inh; 710 tested, under 10 active; inhibition, % at 20 µM; AID 504715;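 active means compounds giving 40% or more inhibition at 20 µM in any one of the three replicates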;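 further: inhibitors lower the FAM signal released by uracil excision and alkaline cleavage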
# Hits are given with their value; i = inactive; nt = no result shown.
SMILES,CAL PDZ FP-1,C-LANA FP,APOBEC3A inh,CAL PDZ FP-2,Keap1-Nrf2 PPI,APOBEC3G inh,A3G conf,UDG ctr A3G
O=c1c2ccccc2sn1-c1ccc(S(=O)(=O)N2CCCCC2)cc1,i,i,i,i,i,64.0,65.2,i
Cc1nn(Cc2ccccc2)c(C)c1CNC(=O)CN=C1NS(=O)(=O)c2ccccc21,i,i,i,i,i,i,nt,nt
Cn1c(-c2ccc(C(C)(C)C)cc2)n[nH]c1=S,nt,i,i,i,i,40.5,73.3,i
C=C(C)C(=O)Nc1cccc(C2=NOC3(C2)C[C@H](C(N)=O)N(C(=O)CC)C3)c1 (some centres undefined),i,i,i,i,i,88,92,nt
CN(C(=O)c1cccs1)c1ccc(OCC(=O)N2CCC(C(N)=O)CC2)cc1,i,i,i,nt,i,i,nt,nt
CC(C)(C)C(=O)Nc1ccccc1C(=O)Nc1ccncc1,i,i,i,i,i,i,nt,nt
CCN1CCN(C(=O)Cn2nc(C)c3sc4ccccc4c3c2=O)CC1,i,i,i,i,i,i,nt,nt
COc1ccc(C2NC(=S)N3C(c4ccc(OC)cc4)NC(=S)N23)cc1 (centres undefined),i,i,i,i,i,44.9,34.2,i
COC(=O)c1ccc(-c2ccc(Cl)cc2)nc1C,i,i,i,i,i,i,nt,nt
C=CCNC(=O)C(=O)NCC1CCCN1CC (centres undefined),i,i,i,i,i,i,nt,nt
CCN1CCN(C(=O)c2ccc(N3CC4CC(C3)c3cccc(=O)n3C4)c(NC(=O)c3cc(OC)cc(OC)c3)c2)CC1 (centres undefined),i,i,i,i,i,i,nt,nt
Cc1ccccc1N1CCN(c2ccc(NC(=O)C3CCCCC3C(=O)O)cc2)CC1 (centres undefined),i,i,i,i,i,i,nt,nt
COc1ccccc1NS(=O)(=O)c1ccc2c(c1)CCN2C(=O)CCC(=O)O,nt,i,i,i,i,i,nt,nt
S=c1[nH]nc(-c2ccccn2)n1/N=C/c1c(Cl)cccc1Cl,i,i,i,i,i,71,93,i
C=CCOC(=O)C1=C[C@@H](c2csc3ccccc23)C[C@@H](OCc2ccc(CO)cc2)O1,i,i,i,i,i,i,nt,nt
Cc1cc(-c2n[nH]c(=S)n2/N=C/C=C/c2ccccc2)n[nH]1,i,i,i,i,i,46.5,72.1,i
CCCCCCNC(=O)N[C@@H](C(=O)NCCC[C@H]1CN2C(=NC[C@@H]2Cc2ccccc2)N1CCc1cccc(OC)c1)C(C)C,nt,nt,i,nt,nt,54.1,32.2,nt
CCOC(=O)/C(C#N)=C1/C=CN(c2ccc(C)cc2)C=N1,i,i,i,i,i,i,nt,nt
CCn1c(N)c(C(=O)NCC2CCCO2)sc1=S (centres undefined),nt,i,i,i,i,40,67,i
S=c1cnc2ccccc2[nH]1,i,i,i,i,i,62,84,i
COC(=O)/C(=N\OCc1ccc(C#N)cc1)c1c(C)nn(C)c1C,i,i,i,i,i,i,nt,nt
S=c1[nH]nc(-c2ccccn2)n1/N=C/c1ccccc1,i,i,i,nt,i,46,78,i
O=C(COc1ccc(F)cc1)Nc1cc(S(=O)(=O)N2CCCCC2)ccc1N1CCCCC1,i,i,i,i,i,i,nt,nt
O=C(N/N=C/c1cccc(OC(=O)c2ccco2)c1)c1ccc(F)cc1,i,i,i,i,i,i,nt,nt
COc1cccc(CNC(=O)c2ccc(Cl)c(NC3=NC4CS(=O)(=O)CC4S3)c2)c1 (centres undefined),i,i,i,i,i,i,nt,nt
SMILES,CAL PDZ FP-1,C-LANA FP,APOBEC3A inh,CAL PDZ FP-2,Keap1-Nrf2 PPI,APOBEC3G inh,A3G conf,UDG ctr A3G
CCCCN(CCCC)C(=O)c1sc2nc(N3CCOCC3)c3c(c2c1N)CCCC3,nt,nt,i,nt,nt,41.5,i,i
C=C(C)C(=O)Nc1cccc(C2=NOC3(C2)C[C@@H](C(N)=O)N(C(=O)CC(c2ccccc2)c2ccccc2)C3)c1 (some centres undefined),i,i,i,i,i,70,71,i
CN(CC(=O)Nc1ccccc1Br)C(=O)CNC(=O)c1cccs1,i,i,i,i,i,i,nt,nt
COc1cccc(CN2CCN(C(=O)c3ccco3)CC2)c1,i,i,i,i,i,i,nt,nt
CC(NS(=O)(=O)c1ccc(Br)cc1)C(=O)NCc1ccc2c(c1)OCO2 (centres undefined),i,i,i,i,i,i,nt,nt
COc1cc(/C=N/n2c(-c3n[nH]c4c3CCC4)n[nH]c2=S)cc(OC)c1O,i,i,i,i,i,54.2,68.4,i
Cc1ccc(-n2sc3ccccc3c2=O)cc1S(=O)(=O)N1CCCCC1,i,i,i,i,i,74.9,72.5,nt
CCCCc1c(C)nc2nc(SCc3ccc(Cl)cc3)[nH]n2c1=O,i,i,nt,i,i,nt,nt,nt
COc1ccc(CNCc2c(F)cccc2F)cc1OC,i,i,i,i,i,i,nt,nt
COc1ccc2nc(NC(=S)N(C)C)sc2c1,i,i,i,nt,i,60.8,69.5,i
C/C=C(\C)C(=O)Nc1cccc(C2=NOC3(C2)C[C@@H](C(N)=O)N(C(=O)/C(C)=C/C)C3)c1 (some centres undefined),i,i,i,i,i,i,nt,nt
C=C(C)C(=O)Nc1cccc(C2=NOC3(C2)C[C@H](C(N)=O)N(C(=O)c2ccccc2C(=O)c2ccccc2)C3)c1 (some centres undefined),i,i,i,i,i,83,88,i
CCOC(=O)c1ccc(S(=O)(=O)N2CCN(Cc3cc4c(cc3O)OCO4)CC2)cc1,i,i,i,i,i,i,nt,nt
Oc1cc(Nc2ccccc2)cc2cccnc12,i,i,i,i,i,i,nt,nt
S=c1[nH]nc(-c2ccccn2)n1/N=C/c1ccc(Cl)cc1,i,i,i,i,i,50,82,i
COc1cc(Br)cc2cc(C(=O)N3CCOCC3)c(=O)oc12,i,i,i,i,i,i,nt,nt
O=c1c2cccc(Cl)c2nc2n1Cc1ccccc1-2,i,i,i,i,i,59,55,i
Cc1ccc(/C=N/NC(=O)c2ccc(Br)o2)s1,i,i,i,i,i,59.3,i,i
CCCN(C(=O)c1ccco1)c1nnc(-c2cccc(C)c2)s1,i,i,i,i,i,64.8,i,nt
O=C(/C=C/c1ccccc1)Nc1cccc(S(=O)(=O)Nc2ccccc2F)c1,i,i,i,i,i,71.0,60.0,i

# Source: PubChem BioAssay (several laboratories)
